Assay results as given in ChEMBL document CHEMBL2057165, “Synthesis and antiviral properties of novel 7-heterocyclic substituted 7-deaza-adenine nucleoside inhibitors of Hepatitis C NS5B polymerase” (Bioorg Med Chem, 2012).
pEC50, pIC50: −log10 of the molar value.

Experiments:
Hepatitis C virus = assay: Antiviral activity against Hepatitis C virus genotype 1b infected in human HBI10A cells assessed as inhibition of viral replication in presence of 10% FBS; format: functional, organism-based, Hepacivirus hominis
In short: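 HBI10A hepatoma cells stably carrying a genotype 1b subgenomic bicistronic HCV replicon; EC50 measured in the presence of 10% fetal bovine serum; mean of ≥3 experiments, SD within 20%.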

[1] = Prodrug activation in hamsters liver assessed as NTP formation at 10 mg/kg; format: organism-based; set-up: dose 10 mg/kg; settings: cricetinae, in vivo
In short: (§1)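 Prodrug dosed at 10 mg/Kg in hamster; liver analysed for NTP and NMP species.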

[2] = Prodrug activation in hamsters liver assessed as NMP formation at 10 mg/kg; format: organism-based; set-up: dose 10 mg/kg; settings: cricetinae, in vivo; in short: as §1
[3] = Inhibition of Hepatitis C virus NS5B polymerase; set-up: species or system Hepacivirus hominis
In short: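 Nucleoside triphosphates tested in an NS5B polymerization assay on a heteromeric RNA template; IC50 given as mean of ≥3 experiments, SD within 20%.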

[4] = Oral bioavailability in Wistar Han rat at 1 mg/kg; format: ADME, organism-based; settings: in vivo
In short: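 Pharmacokinetics in Wistar Han rats after 1 mg/Kg given intravenously and orally; parent nucleoside followed in plasma to derive clearance, volume of distribution and oral bioavailability (F).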

Liver [5] = assay: Drug uptake in Wistar Han rat liver assessed as nucleotide triphosphate level per gram of tissue at 20 mg/kg, po measured after 12 hrs; format: ADME, organism-based; set-up: dose 20 mg/kg, route oral; settings: in vivo
In short: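 Wistar Han rats dosed orally at 20 mg/Kg; NTP in liver measured 12 h after dosing, in nmol/g.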

Nucleic Acid = assay: Ratio of drug level in nucleotide triphosphate level in liver to parent compound level in plasma in Wistar Han rat at 20 mg/kg, iv measured after 3 to 12 hrs; format: ADME, organism-based; set-up: dose 20 mg/kg, route intravenous; settings: in vivo
In short: (§2)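 Wistar Han rats given 20 mg/Kg intravenously; NTP in liver measured up to 12 h after dosing, at 3, 6 and 12 h (nmol/g); parent nucleoside measured in plasma, and liver NTP/plasma nucleoside ratio computed at each timepoint.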

Liver [6] = assay: Drug uptake in Wistar Han rat liver assessed as nucleotide triphosphate level per gram of tissue at 20 mg/kg, iv measured after 12 hrs; format: ADME, organism-based; set-up: dose 20 mg/kg, route intravenous; settings: in vivo; in short: as §2
Liver [7] = assay: Drug uptake in Wistar Han rat liver assessed as nucleotide triphosphate level per gram of tissue at 20 mg/kg, iv measured after 6 hrs; format: ADME, organism-based; set-up: dose 20 mg/kg, route intravenous; settings: in vivo; in short: as §2
Liver [8] = assay: Drug uptake in Wistar Han rat liver assessed as nucleotide triphosphate level per gram of tissue at 20 mg/kg, iv measured after 3 hrs; format: ADME, organism-based; set-up: dose 20 mg/kg, route intravenous; settings: in vivo; in short: as §2
[9] = Inhibition of human DNA polymerase gamma
[10] = Inhibition of human DNA polymerase alpha
[11] = Inhibition of human DNA polymerase beta

Structure (SMILES) | pEC50 (Hepatitis C virus) | pIC50 [3] | other results
C[C@@]1(O)[C@H](O)[C@@H](CO)O[C@H]1n1cc(-c2nnco2)c2c(N)ncnc21 | 4.34 | – | –
CCOC(=O)[C@@H](C)NP(=O)(OC[C@H]1O[C@@H](n2cc(-c3ccn[nH]3)c3c(N)ncnc32)[C@](C)(F)[C@@H]1O)Oc1ccccc1 (stereo partly drawn) | < 4.30 | – | Drug metabolism [1]: Not Active; Drug metabolism [2]: Active
CCOC(=O)[C@@H](C)NP(=O)(OC[C@H]1O[C@@H](n2cc(-c3ccn[nH]3)c3c(N)ncnc32)[C@](C)(O)[C@@H]1O)Oc1ccccc1 (stereo partly drawn) | 5.74 | – | –
C[C@@]1(O)[C@H](O)[C@@H](COP(=O)(O)OP(=O)(O)OP(=O)(O)O)O[C@H]1n1ccc2c(N)ncnc21 | – | 7.00 | –
C[C@@]1(O)[C@H](O)[C@@H](CO)O[C@H]1n1cc(-c2cc[nH]n2)c2c(N)ncnc21 | < 4.00 | – | –
C[C@@]1(O)[C@H](O)[C@@H](CO)O[C@H]1n1cc(-c2cn[nH]c2)c2c(N)ncnc21 | 4.52 | – | –
C[C@@]1(O)[C@H](O)[C@@H](CO)O[C@H]1n1cc(-c2ncccn2)c2c(N)ncnc21 | < 4.00 | – | –
C[C@@]1(O)[C@H](O)[C@@H](CO)O[C@H]1n1cc(-c2ncco2)c2c(N)ncnc21 | 5.11 | – | –
Cn1cc(-c2cn([C@@H]3O[C@H](CO)[C@@H](O)[C@@]3(C)O)c3ncnc(N)c23)nn1 | 4.38 | – | –
C[C@@]1(O)[C@H](O)[C@@H](CO)O[C@H]1n1cc(-c2ncon2)c2c(N)ncnc21 | 5.72 | – | bioavailability [4]: 14.7%; Drug uptake (Liver [5]): 0.4 nmol/g; Ratio (Nucleic Acid): 20; Drug uptake (Liver [6]): 0.5 nmol/g; Drug uptake (Liver [7]): 3.9 nmol/g; Drug uptake (Liver [8]): 11.9 nmol/g
Cc1noc(-c2cn([C@@H]3O[C@H](CO)[C@@H](O)[C@@]3(C)O)c3ncnc(N)c23)n1 | 4.38 | – | –
C[C@@]1(F)[C@H](O)[C@@H](CO)O[C@H]1n1cc(-c2ncon2)c2c(N)ncnc21 | 4.39 | – | –
C[C@@]1(F)[C@H](O)[C@@H](CO)O[C@H]1n1cc(-c2ncco2)c2c(N)ncnc21 | 4.43 | – | –
C[C@@]1(F)[C@H](O)[C@@H](CO)O[C@H]1n1cc(-c2ccn[nH]2)c2c(N)ncnc21 | 4.46 | – | –
C[C@@]1(O)[C@H](O)[C@@H](COP(=O)(O)OP(=O)(O)OP(=O)(O)O)O[C@H]1n1cc(-c2cc[nH]n2)c2c(N)ncnc21 | – | 7.00 | pIC50 [9]: < 5.00; pIC50 [10]: < 5.00; pIC50 [11]: < 5.00
C[C@@]1(O)[C@H](O)[C@@H](COP(=O)(O)OP(=O)(O)OP(=O)(O)O)O[C@H]1n1cc(-c2cn[nH]c2)c2c(N)ncnc21 | – | 5.08 | –
C[C@@]1(O)[C@H](O)[C@@H](COP(=O)(O)OP(=O)(O)OP(=O)(O)O)O[C@H]1n1cc(-c2ncccn2)c2c(N)ncnc21 | – | 4.92 | –
C[C@@]1(O)[C@H](O)[C@@H](COP(=O)(O)OP(=O)(O)OP(=O)(O)O)O[C@H]1n1cc(-c2ncco2)c2c(N)ncnc21 | – | 6.30 | –
Cn1cc(-c2cn([C@@H]3O[C@H](COP(=O)(O)OP(=O)(O)OP(=O)(O)O)[C@@H](O)[C@@]3(C)O)c3ncnc(N)c23)nn1 | – | 5.08 | –
C[C@@]1(O)[C@H](O)[C@@H](COP(=O)(O)OP(=O)(O)OP(=O)(O)O)O[C@H]1n1cc(-c2ncon2)c2c(N)ncnc21 | – | 6.30 | pIC50 [9]: < 5.00; pIC50 [10]: < 5.00; pIC50 [11]: < 5.00
Cc1noc(-c2cn([C@@H]3O[C@H](COP(=O)(O)OP(=O)(O)OP(=O)(O)O)[C@@H](O)[C@@]3(C)O)c3ncnc(N)c23)n1 | – | 5.08 | –
C[C@@]1(O)[C@H](O)[C@@H](COP(=O)(O)OP(=O)(O)OP(=O)(O)O)O[C@H]1n1cc(-c2nnco2)c2c(N)ncnc21 | – | < 4.02 | –
C[C@@]1(F)[C@H](O)[C@@H](COP(=O)(O)OP(=O)(O)OP(=O)(O)O)O[C@H]1n1cc(-c2ncon2)c2c(N)ncnc21 | – | 6.40 | –
C[C@@]1(F)[C@H](O)[C@@H](COP(=O)(O)OP(=O)(O)OP(=O)(O)O)O[C@H]1n1cc(-c2ncco2)c2c(N)ncnc21 | – | 6.52 | –
C[C@@]1(F)[C@H](O)[C@@H](COP(=O)(O)OP(=O)(O)OP(=O)(O)O)O[C@H]1n1cc(-c2ccn[nH]2)c2c(N)ncnc21 | – | 7.15 | pIC50 [9]: < 5.00; pIC50 [10]: < 5.00; pIC50 [11]: < 5.00
C[C@@]1(O)[C@H](O)[C@@H](CO)O[C@H]1n1ccc2c(N)ncnc21 [BETA-2'-C-METHYL-7-DEAZA-ADENOSINE] | 6.52 | – | –
